The list is not random: actives were taken first. Their share in the collection is about 8.9%.
HSV augment = enhancers of HSV replication in host cells, fold increase, host cell viability; HSV replication augmentation in cells; maximum fold increase; actives 0.005% (n = 220,000); in the data active = maximum fold increase above about 1.5; inconclusive = no clear call, values can overlap the other calls; tested in PC3 cells
Lmaj promast = Leishmania major promastigote growth inhibition, primary screen; Leishmania major promastigotes, resazurin fluorescence viability; inhibition, % at 10 µM; AID 1063, 2008; actives 9% (n = 200,000); in the data active = inhibition above about 50%;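 also: promastigotes grown with compound for 44 hours at 28 °C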
MT stabilize HCS = microtubule stabilizers in HeLa cells, primary screen, imaging, high-content imaging | actives 0.83% (n = 200,000) | HeLa tubulin immunostaining HCS, 24 h; share of cells brighter than vehicle mean+2SD | % tubulin-high responders, % at 10 µM;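 active = plate Z-score above 3 for both tubulin-high and condensed-nucleus cell shares, with cell loss under 80%, at 10 µM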;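 also: anti alpha tubulin signal scored within the nucleus-defined area of each cell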
Dynein cargo inh = inhibitors of GR-EGFP nuclear translocation, primary screen, dynein cargo transport inhibitor project, imaging, high-content, 3617.4 mouse cells | actives 0.47% (n = 220,000) | test concentration mostly 20 µM; stimulated with dexamethasone, 1 µM; active compounds read low | z-score, hits read low | AID 1381, 2008;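 active = plate z-score of nuclear minus cytoplasmic receptor signal below a set negative limit, without overly bright fluorescence or cell loss, cut at about -3.5 in these data, passing the limit was not always enough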;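 also: z-score of nuclear minus cytoplasmic ring GR-EGFP intensity difference per well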
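Medium: Induction medium lacking tetracycline, stripped serum | Probe or stimulus: 1.0 µM final dexamethasone stimulus | Schedule: 48 h induction, then 1 h compound, then 30 min agonist, 37 °C | Signal: Automated 10x imaging of fixed Hoechst-stained cells | Evaluation: Per-cell GR-EGFP intensity, nucleus versus surrounding cytoplasmic ring, well-averaged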
bCat nuc transl = modulators of beta-catenin nuclear translocation, primary screen, imaging, HeLa cells, immunofluorescence, high-content; nuclear translocation activity, % at 5 µM; actives 0.3% (n = 190,000); AID 1665, 2009;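 active = nuclear translocation activity above 50% at 5 µM, with a well cell count of 50 or more; inconclusive = wells under 50 cells across six images, flagged as toxic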;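 also: per-cell ratio of nuclear to cytoplasmic median beta-catenin stain intensity; plate controls were DMSO negative control for no effect and GSK-3 inhibitor IX positive control for full effect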
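Technique: fluorescence imaging of beta-catenin antibody stain plus DAPI / Material: human HeLa cell line / Incubation: compound treatment 24 h, 37°C, 5% CO2 / Read-out basis: % activation of per-cell nuclear versus cytoplasmic median beta-catenin signal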
Numbers without * were called inactive; i = inactive; ? = inconclusive; / = not tested or not shown.

SMILES	HSV augment	Lmaj promast	MT stabilize HCS	Dynein cargo inh	bCat nuc transl
CCOc1ncccc1C(=O)OCc1ccc([N+](=O)[O-])cc1	i	3.3	2.6	0.29	1.9
O=C(CSc1nnc2scc(-c3ccccc3)n12)Nc1nsc(-c2ccccc2)n1	i	7.6	1.7	0.346	1.5
O=C(NC1CCCC1)c1ccccc1-c1nc2ccccc2[nH]1	i	5.5	1.9	0.189	0.3
COc1ccc(CCNC(=O)CSc2nncs2)cc1	i	58.6*	2.4	0.636	/
Cc1ccc(-c2ccc(S(=O)(=O)N3CCN(C)CC3)cc2)cc1	i	-9.4	4.3	-0.816	-5.3
COc1ccc(C(C[N+](=O)[O-])c2c(-c3ccccc3)cc3ccccn23)cc1OC (centres undefined)	/	99.9*	1.0	-1.58	2.7
CCOC(=O)C1(CCCc2ccccc2)CCN(CCCn2cccn2)CC1	i	76.4*	3.5	-1.52	-1.2
COc1ccc2nc(C)cc(Nc3ccc(N4CCOCC4)cc3)c2c1	i	51.4*	1.2	-0.247	-1.9
Cc1ccc(NC(=O)c2cccc(NC(=O)/C=C/c3ccco3)c2)cc1C	i	3.3	5.8	-0.54	-1.1
CCn1ncc(/C=N/NC(=O)c2ccc3c(c2)OCO3)c1C	i	-7.9	35.8*	0.264	5.9
CC(C)CNC(=S)N(Cc1ccco1)Cc1cc2cc3c(cc2[nH]c1=O)OCCO3	i	88.1*	33.4*	0.841	-1.1
COc1ccc(CCNC(=O)CN(C)S(=O)(=O)c2cccc3nsnc23)cc1OC	i	2.7	2.4	-0.895	-4.0
Cc1ccccc1C(=O)N1CCc2cc(-c3nc(NC(=O)Cc4ccc5c(c4)OCO5)sc3C)ccc21	i	98.8*	1.4	0.204	1.7
Cc1ccc(S(=O)(=O)n2ccc(OC(=O)c3cccs3)n2)cc1	i	-3.4	0.8	0.318	6.3
CC1=Nc2ccccc2/C1=C\c1sc(Nc2ccc(C)cc2)nc1O	i	73.2*	8.5	1.71	40.2
COc1ccc(OC)c(NC(=O)CCC(=O)N(Cc2ccc(OC)c(OC)c2)c2nccs2)c1	i	-3.9	3.4	0.374	0.2
COc1cc(/C=N/Nc2nc(C)nc3c2cnn3-c2ccccc2)ccc1O	i	22.9	15.8*	1.83	63.3*
CSCc1nnc(NC(=O)c2ccc(S(=O)(=O)N(CC(C)C)CC(C)C)cc2)o1	/	79.0*	3.1	0.845	5.0
COc1ccc(CN(C)C2CCCCC2)cc1	i	87.1*	4.9	-0.491	-3.0
CC(=O)Nc1cc(C(=O)c2ccccc2)ccc1N1CCOCC1	i	1.4	3.3	-0.118	-3.7
COc1ccc(-c2[nH]ncc2CN2CCN(Cc3cccs3)CC2)cc1F	i	-4.5	1.9	-0.75	0.2
CCOC(=O)N1CCN(C(=O)CN(c2cccc(C)c2)S(=O)(=O)c2ccccc2)CC1	i	4.8	3.1	-1.15	-0.1
CCOc1ccc2nc(N3C(=O)CNC3=S)sc2c1	i	/	/	1.07	-0.3
O=C(CCCOc1ccc(Cl)cc1Cl)NCCCn1ccnc1	i	65.7*	0.9	-1.61	0.8
CCOc1ccc(S(=O)(=O)N(CC(=O)N/N=C/c2ccc(-c3ccc([N+](=O)[O-])cc3)o2)c2ccccc2)cc1	i	6.5	25.7*	-1.24	60.2*
SMILES	HSV augment	Lmaj promast	MT stabilize HCS	Dynein cargo inh	bCat nuc transl
CS(=O)(=O)c1nsc2nc(=O)c(/C=C3\C=Nc4ccccc43)c(N)n12	i	-1.4	1.7	-0.0197	1.0
COc1ccc(N2CCN(c3ncnc4c3[nH]c3ccccc34)CC2)cc1	i	14.1	1.6	-0.24	0.7
O=[N+]([O-])c1nn(-c2ccc(Cl)cc2)n(O)c1=NCc1cccnc1	i	95.8*	2.5	-0.829	-0.7
Cc1ccccc1Cn1nnc(-c2ccc3c(c2)OCO3)n1	i	-6.1	1.7	-1.76	-0.7
COc1ccc(C(C(O)C(=O)c2c[nH]c3ccccc23)N2CCN(c3ccc(OC)cc3)CC2)cc1 (centres undefined)	i	52.0*	5.9	-1.15	-0.6
CN(C)CC1CCCCC1C1(O)c2ccccc2CSc2sccc21 (centres undefined)	i	99.6*	2.2	1.7	0.1
CC(C)Oc1ccccc1OCCCCn1cnc2ccccc2c1=O	i	9.8	3.5	-0.84	0.2
O=C(NC(=S)NCCc1ccccc1)c1ccco1	/	1.8	2.3	-0.602	3.3
O=C(NCCN1CCN(C(=O)Nc2ccccc2)CC1)Nc1ccccc1	i	-6.6	2.2	0.43	/
CSC1=NCCN1C(=O)C12CC3CC(CC(C3)C1)C2	i	50.5*	1.2	-0.0207	3.8
Cc1ccc(S(=O)(=O)N(CCC(=O)Nc2ccc(OC(F)(F)F)cc2)c2ccccc2)cc1	i	94.7*	2.1	0.568	3.9
CCCCn1nc2cc(C(=O)NCC34CC5CC(CC(C5)C3)C4)ccc2c1OC	i	58.6*	2.6	0.415	-1.0
CCCCCCOC1(c2ccccc2)OC(=O)c2ccccc21 (centres undefined)	/	-3.6	4.2	-0.0632	0.5
COC(=O)c1ccc(NC(=O)C(=O)N2CCN(C(=S)Nc3cccc(OC)c3)CC2)cc1	i	71.6*	1.1	0.458	0.7
CCOC(=O)c1ccc(NC(=O)COc2ccccc2CNC2CCCC2)cc1	i	100.4*	2.8	-0.707	-3.5
O=C1OC(N2CCN(C(=O)c3ccco3)CC2)c2ccccc21 (centres undefined)	i	-3.9	4.0	-0.721	-2.7
COC(=O)CC/C(O)=C1\C(=O)CC(C)(C)CC1=Nc1ccccc1OC	i	-4.3	16.7*	0.0157	-2.6
CCc1nccn1C(=O)c1cnn2c(C(F)F)cc(-c3ccc(C)cc3)nc12	i	-4.0	4.6	-1.13	-0.3
COc1ccc(NC2=NC(=S)N(c3ccccc3C)C23CCCCC3)cc1	i	11.1	2.4	-1.08	1.6
COc1ccc(-c2cc(C(F)F)n3ncc(C(=O)N4CCCCC4)c3n2)cc1	i	100.0*	2.7	1.69	-2.1
COc1cccc(C2C3=C(CC(C)(C)CC3=O)Nc3cc4c(cc32)OCO4)c1 (centres undefined)	i	100.0*	2.9	-0.361	/
Cc1cccc(N2C(=O)c3cccc4c(N5CCCCC5)c([N+](=O)[O-])cc(c34)C2=O)c1C	i	88.8*	1.3	0.964	/
O=C(CN1CCNCC1)NCCSc1ccc(Cl)cc1	i	88.0*	1.1	0.802	4.2
O=C(O)CCC(=O)NNC(=O)c1cccc(Br)c1	i	59.6*	2.2	0.0842	0.1
COc1cc(C(=O)Oc2ccccc2/C=N/NC(=O)c2ccc(C)cc2)cc(OC)c1OC	i	76.2*	1.7	-0.534	-0.4
COc1ccc(-c2cc(C(=O)Nc3nc4ccccc4s3)c3ccccc3n2)cc1OC	i	97.6*	1.8	-0.726	-3.8
Cc1cccc(N2CCN(C(=O)Cc3ccc(Br)cc3)CC2)c1C	i	-0.6	1.9	0.591	1.5

Source: PubChem
